In PMC5116011 (The Journal of antibiotics, 2016):
In brackets after ≈: the same amount, converted by molar mass. Where two headings read alike, the source gives them in different places.

Legend:
P. mirabilis ATCC 25933 = experiment: MIC, microbroth dilution in Mueller-Hinton broth; type: cell-based; conditions: Proteus mirabilis, ATCC25933, read-out: MIC PM
E. faecalis ATCC33186 = experiment: MIC, microbroth dilution in Mueller-Hinton broth; type: cell-based; conditions: Enterococcus faecalis, ATCC33186, read-out: MIC EF
In short: (§1)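 CLSI broth microdilution in cation-adjusted Mueller-Hinton broth. Inocula were grown from MH agar colonies in MH broth, with a final inoculum of 10^5 CFU/ml. Test compound final range was 200–0.2 µg/ml, incubated 37°C for 18–20 h. MIC was the lowest concentration preventing visible growth. Runs were at least duplicate, and the mean MIC was reported.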

S. pneumoniae R6 = experiment: MIC, microbroth dilution in Mueller-Hinton broth; type: cell-based; conditions: Streptococcus pneumoniae, R6, read-out: MIC SP
In short: as §1

E. coli BW25113 = experiment: MIC, microbroth dilution in Mueller-Hinton broth; type: cell-based, Escherichia coli; conditions: for MIC EC MH+BP/CCCP / MIC EC +: E. coli BW25113; for MIC EC MH+BP/CCCP: MH broth with 30 µg/ml 2,2′-bipyridyl and 50 µg/ml CCCP; for MIC EC +: with clavulanic acid (6µg/ml); for MIC: Escherichia coli
B. anthracis sterne = experiment: microbe, parasite or virus in culture; type: cell-based; conditions: Bacillus anthracis, read-out: MIC BA
P. aeruginosa PA01 = experiment: MIC, microbroth dilution in Mueller-Hinton broth; type: cell-based, Pseudomonas aeruginosa; conditions: for MIC PA +: with clavulanic acid (6µg/ml); for MIC: Pseudomonas aeruginosa; for MIC PA MH+BP/CCCP: MH broth with 30 µg/ml 2,2′-bipyridyl and 50 µg/ml CCCP
[1] = test system: S. aureus -ATCC29213 (MSSA); experiment: MIC, microbroth dilution in Mueller-Hinton broth; type: cell-based; conditions: Staphylococcus aureus, read-out: MIC MSSA
In short: as §1

[2] = test system: E. coli BW25113 ΔampC derivative JW4111-2; type: cell-based, Escherichia coli; conditions: for MIC: Escherichia coli, BW25113, read-out: MIC ECΔampC −
B. subtilis ATCC23857 = experiment: MIC, microbroth dilution in Mueller-Hinton broth; type: cell-based; conditions: Bacillus subtilis, ATCC23857, read-out: MIC BS
In short: as §1

P. vulgaris ATCC 33420 = experiment: MIC, microbroth dilution in Mueller-Hinton broth; type: cell-based; conditions: Proteus vulgaris, ATCC33420, read-out: MIC PV
[3] = test system: E. coli BW25113 ΔtolC derivative JW5503-1; experiment: MIC, microbroth dilution in Mueller-Hinton broth; type: cell-based, Escherichia coli; conditions: for MIC: Escherichia coli
S. aureus NRS 70 (MRSA) = experiment: MIC, microbroth dilution in Mueller-Hinton broth; type: cell-based; conditions: Staphylococcus aureus, MRSA|NRS70, read-out: MIC MRSA
In short: as §1

S. pyogenes ATCC700294 = experiment: MIC, microbroth dilution in Mueller-Hinton broth; type: cell-based; conditions: Streptococcus pyogenes, ATCC700294, read-out: MIC SPy
In short: as §1

[4] = BW25113, read-out: MIC EC, E. coli BW25113, Mueller-Hinton broth (Table 2)
[5] = BW25113, read-out: MIC ECΔtolC MH
[6] = BW25113, read-out: MIC ECΔtolC MH+BP

Row | SMILES | MIC (P. mirabilis ATCC 25933) | MIC (E. faecalis ATCC33186) | MIC (S. pneumoniae R6) | MIC EC MH+BP/CCCP (E. coli BW25113) | MIC EC + (E. coli BW25113) | MIC (E. coli BW25113; [4]) | MIC (B. anthracis sterne) | MIC PA + (P. aeruginosa PA01; P. aeruginosa PA01) | MIC (P. aeruginosa PA01; PA01, read-out: MIC PA) | MIC (P. aeruginosa PA01; PA01, read-out: MIC PA MH) | MIC (P. aeruginosa PA01; PA01, read-out: MIC PA MH+BP) | MIC (P. aeruginosa PA01; PA01, read-out: MIC PA MH+CCCP) | MIC [1] | MIC ECΔampC + [2] | MIC (B. subtilis ATCC23857) | MIC (P. vulgaris ATCC 33420) | MIC (S. aureus NRS 70 (MRSA)) | MIC (S. pyogenes ATCC700294) | MIC PA MH+BP/CCCP (P. aeruginosa PA01; P. aeruginosa PA01) | MIC ([3]; BW25113, read-out: MIC ECΔtolC) | further results
1 | CC1(C)S[C@@H]2[C@H](NC(=O)[C@H](N)c3ccccc3)C(=O)N2[C@H]1C(=O)O [ampicillin, reference compound] | 3.13 µg/mL (≈ 8.96 µM) | 3.13 µg/mL (≈ 8.96 µM) | < 0.2 µg/mL | 0.78 µg/mL (≈ 2.23 µM) | 1.56 µg/mL | 3.13 µg/mL (≈ 8.96 µM) | < 0.2 µg/mL | 100 µg/mL | > 200 µg/mL | > 200 µg/mL | > 200 µg/mL | > 200 µg/mL | < 0.2 µg/mL | 1.56 µg/mL | < 0.2 µg/mL | 100 µg/mL (≈ 286 µM) | 50 µg/mL (≈ 143 µM) | < 0.2 µg/mL |  |  | MIC PA (P. aeruginosa PA01; P. aeruginosa PA01, Mueller-Hinton broth (Table 2)): >200 µg/mL; MIC (P. aeruginosa PA01; PA01, read-out: MIC PA −): > 200 µg/mL; MIC ECΔtolC MH+BP/CCCP ([3]; {}): 0.39 µg/mL (≈ 1.12 µM); MIC ECΔtolC MH+CCCP ([3]; {}): 1.56 µg/mL (≈ 4.46 µM)
2 | CCN1CCN(C(=O)N[C@@H](C(=O)N[C@@H]2C(=O)N3[C@@H]2SC(C)(C)[C@@H]3C(=O)O)c2ccccc2)C(=O)C1=O [piperacillin, reference compound] | 0.19 µg/mL (≈ 0.367 µM) | 3.13 µg/mL (≈ 6.05 µM) | < 0.2 µg/mL | 0.78 µg/mL (≈ 1.51 µM) | 3.13 µg/mL |  | 0.39 µg/mL (≈ 0.754 µM) | 3.13 µg/mL |  |  |  | 3.13 µg/mL (≈ 6.05 µM) | < 0.2 µg/mL | 1.56 µg/mL | 0.39 µg/mL (≈ 0.754 µM) | 1.56 µg/mL (≈ 3.01 µM) | 25 µg/mL (≈ 48.3 µM) | < 0.2 µg/mL | 3.13 µg/mL (≈ 6.05 µM) | 1.56 µg/mL (≈ 3.01 µM) | MIC (E. coli BW25113; BW25113, read-out: MIC EC MH+BP): 1.56 µg/mL (≈ 3.01 µM); MIC [2]: 1.56 µg/mL (≈ 3.01 µM); MIC [3, 5]: 0.09 µg/mL (≈ 0.174 µM); MIC [3, 6]: 0.09 µg/mL (≈ 0.174 µM)
3 | CC(C)(C)Oc1ccc(CC2NC(=O)C(C(=O)NC(C(=O)NC3C(=O)N4C3SC(C)(C)C4C(=O)O)c3ccccc3)=C2O)cc1 (stereo not shown) [Compound 1905] | 25 µg/mL (≈ 39.3 µM) | 50 µg/mL (≈ 78.5 µM) | < 0.2 µg/mL | 6.25 µg/mL (≈ 9.82 µM) | 12.5 µg/mL | 25 µg/mL (≈ 39.3 µM) | 3.13 µg/mL (≈ 4.92 µM) | 12.5 µg/mL | 25 µg/mL (≈ 39.3 µM) | 25 µg/mL (≈ 39.3 µM) | 6.25 µg/mL (≈ 9.82 µM) | 3.13 µg/mL (≈ 4.92 µM) | 0.78 µg/mL (≈ 1.23 µM) | 12.5 µg/mL | 3.13 µg/mL (≈ 4.92 µM) | 50 µg/mL (≈ 78.5 µM) | 50 µg/mL (≈ 78.5 µM) | 0.78 µg/mL (≈ 1.23 µM) | 0.78 µg/mL (≈ 1.23 µM) | 6.25 µg/mL (≈ 9.82 µM) | MIC (P. aeruginosa PA01; PA01, read-out: MIC PA −): 25 µg/mL (≈ 39.3 µM); MIC [3, 5]: 6.25 µg/mL (≈ 9.82 µM); MIC [3, 6]: 1.56 µg/mL (≈ 2.45 µM); MIC ECΔtolC MH+BP/CCCP ([3]; {}): 0.78 µg/mL (≈ 1.23 µM); MIC ECΔtolC MH+CCCP ([3]; {}): 1.56 µg/mL (≈ 2.45 µM)
4 | CC1(C)SC2C(NC(=O)C(NC(=O)C3=C(O)C4(CC4)NC3=O)c3ccccc3)C(=O)N2C1C(=O)O (stereo not shown) [Compound 2833] | 6.25 µg/mL (≈ 12.5 µM) | 12.5 µg/mL (≈ 25 µM) | < 0.2 µg/mL | 6.25 µg/mL (≈ 12.5 µM) | 12.5 µg/mL | 100 µg/mL (≈ 200 µM) | 1.56 µg/mL (≈ 3.12 µM) | 6.25 µg/mL | 25 µg/mL (≈ 49.9 µM) | 25 µg/mL (≈ 49.9 µM) | 25 µg/mL (≈ 49.9 µM) | 12.5 µg/mL (≈ 25 µM) | < 0.2 µg/mL | 6.25 µg/mL | 0.39 µg/mL (≈ 0.779 µM) | 100 µg/mL (≈ 200 µM) | 25 µg/mL (≈ 49.9 µM) | 0.78 µg/mL (≈ 1.56 µM) | 12.5 µg/mL (≈ 25 µM) | 3.13 µg/mL (≈ 6.25 µM) | MIC [2]: 12.5 µg/mL (≈ 25 µM); MIC [3, 5]: 3.13 µg/mL (≈ 6.25 µM); MIC [3, 6]: 1.56 µg/mL (≈ 3.12 µM); MIC ECΔtolC MH+BP/CCCP ([3]; {}): 0.78 µg/mL (≈ 1.56 µM); MIC ECΔtolC MH+CCCP ([3]; {}): 1.56 µg/mL (≈ 3.12 µM)
5 | CC1(C)S[C@@H]2[C@H](NC(=O)C(C(=O)O)c3ccccc3)C(=O)N2[C@H]1C(=O)O (stereo partly shown) [carbenicillin, reference compound] | 1.56 µg/mL (≈ 4.12 µM) | 3.13 µg/mL (≈ 8.27 µM) | < 0.2 µg/mL | 0.78 µg/mL (≈ 2.06 µM) |  | 100 µg/mL (≈ 264 µM) | < 0.2 µg/mL |  | 100 µg/mL (≈ 264 µM) | 200 µg/mL (≈ 529 µM) | 50 µg/mL (≈ 132 µM) | 25 µg/mL (≈ 66.1 µM) | < 0.2 µg/mL |  | < 0.2 µg/mL | 100 µg/mL (≈ 264 µM) | 6.25 µg/mL (≈ 16.5 µM) | < 0.2 µg/mL | 1.56 µg/mL (≈ 4.12 µM) | 0.09 µg/mL (≈ 0.238 µM) | MIC ECΔtolC MH+CCCP ([3]; E. coli BW25113 ΔtolC JW5503-1, MH broth containing 50 µg/ml CCCP): 0.78 µg/mL (≈ 2.06 µM); MIC [3, 5]: 1.56 µg/mL (≈ 4.12 µM); MIC [3, 6]: 0.56 µg/mL (≈ 1.48 µM)
